For data set [1], the system named is SARS-CoV-2. Type of data set: cell-based.
Data set [2] deals with SARS-CoV-2. As to conditions: COVID-19 patients, on the 6th day; cited from earlier work.
Data set [3] is described as follows: In vivo acute toxicity assay. Particulars: oral 230 mg/kg twice a day. The essentials:
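Test compounds as sulfate salts, dissolved in physiological saline. Mice (25 g) were fasted overnight: 16 male and 16 female in four groups (n = 8), male and female vehicle controls and male and female test groups. They were dosed intragastrically with vehicle or 230 mg/kg twice a day. Death, daily behaviour and body weight were monitored for 20 days, and survival was plotted as curves.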

Data on 4 compounds can be found in publication PMC8606320 (Bioorganic & Medicinal Chemistry, 2021).

Consider `CCN(CCO)CCCC(C)Nc1ccnc2cc(Cl)ccc12.O=S(=O)(O)O` (racemic) [Rac-HCQ, hydroxychloroquine, reference compound], for which the “inhibition of cytopathic changes caused by the virus” value with SARS-CoV-2 [1] is “complete inhibition”. The “nasopharyngeal swab virus negative rate” value with SARS-CoV-2 [2] is recorded as 57.1%.
Consider `CCC(CC)COC(=O)[C@H](C)N[P@](=O)(OC[C@H]1O[C@@](C#N)(c2ccc3c(N)ncnn23)[C@H](O)[C@@H]1O)Oc1ccccc1` [Remdesivir, reference compound], for which the “inhibition of the occurrence of lesions (CPE)” value in the data set with SARS-CoV-2 [1] is reported as “completely inhibited”.
Regarding “(S)-2-((4-((7-chloroquinolin-4-yl) amino) pentyl) (ethyl) amino) ethan-1-ol sulfate [S-HCQ]”, the “inhibition of cytopathic changes caused by the virus” value with SARS-CoV-2 [1] is listed as “complete inhibition”. Also, the “day at which mice appeared malaise” value in data set [3] (monitored 20 days) is listed as 9 dpd.
Regarding “(R)-2-((4-((7-chloroquinolin-4-yl) amino) pentyl) (ethyl) amino) ethan-1-ol sulfate [R-HCQ]”, the “inhibition of cytopathic changes caused by the virus” value in the data set on SARS-CoV-2 [1] is reported as “complete inhibition”. Besides, the “tolerability in mice compared to Rac-HCQ and S-HCQ” value in data set [3] is reported as “better tolerated”. Further, the “day until which mice performed well” value in data set [3] (monitored 20 days) is recorded as 12 dpd.
